Results collected from several papers.
Protocols differ between the studies behind these lines.
Target: Serine/threonine-protein kinase ULK3 (ULK3, Homo sapiens, UniProt Q6PHR2)
Residues used in one study (Q6PHR2 1-472): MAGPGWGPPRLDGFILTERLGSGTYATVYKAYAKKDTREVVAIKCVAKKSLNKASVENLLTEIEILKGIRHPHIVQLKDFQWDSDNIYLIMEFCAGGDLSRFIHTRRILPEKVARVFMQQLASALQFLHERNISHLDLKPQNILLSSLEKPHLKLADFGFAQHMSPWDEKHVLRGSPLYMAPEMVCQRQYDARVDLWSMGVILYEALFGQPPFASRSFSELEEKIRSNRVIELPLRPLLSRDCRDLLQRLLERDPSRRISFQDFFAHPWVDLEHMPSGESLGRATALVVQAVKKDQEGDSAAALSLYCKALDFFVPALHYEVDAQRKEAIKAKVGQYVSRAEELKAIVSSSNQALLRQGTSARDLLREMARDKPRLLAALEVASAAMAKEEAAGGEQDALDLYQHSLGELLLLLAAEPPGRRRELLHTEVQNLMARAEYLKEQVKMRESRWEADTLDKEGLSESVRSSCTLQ

SMILES | assay | conditions | remaining binding [%]
COc1cnc(Nc2cccc(S(N)(=O)=O)c2)nc1N1CCN(c2ccccc2)C(=O)C1 | binding, competition with immobilised ligand | 1 µM | 45
O=C(NCCCN1CCOCC1)c1ccc(Nc2nccc(-c3cc4ccccc4s3)n2)cc1 | binding, competition with immobilised ligand | 1 µM | 3.2
CN(c1nccc(-c2cnn3ncccc23)n1)C1CC1 | binding | 1 µM | 100
O=C(NCC1CCOCC1)c1n[nH]cc1NC(=O)c1c(F)cccc1F | binding, competition with immobilised ligand | 1 µM | 85
COc1ncc2cc3ccccc3nc2c1C#N | cell-free assay, competition with immobilised ligand | 5 µM | 91
CS(=O)(=O)NCC[C@H](NC(=O)c1cncc2c1cnn2-c1ccc(F)cc1)c1ccnc(S(C)(=O)=O)c1 | cell-free assay, competition with immobilised ligand | 1 µM | 100
F[C@@H]1CCN(c2nccc(-c3cnn4ncccc34)n2)C1 | binding | 1 µM | 100
C[C@H](c1ccc(F)cc1)N(Cc1cccc(C(=O)O)c1)C(=O)c1cnc2ccccc2c1 | cell-free assay, competition with immobilised ligand | 1 µM | 82
c1cnn2ncc(-c3ccnc(N4CCC45COC5)n3)c2c1 | binding | 1 µM | 64
O=C(NCc1ncc(C(F)(F)F)cc1Cl)c1ccc2c(c1)C1(CCS(=O)(=O)CC1)[C@@H](C1CC1)N2S(=O)(=O)c1ccc(F)cc1 | cell-free assay, competition with immobilised ligand | 1 µM | 69
O=C(NCCCN1CCOCC1)c1ccc(Nc2ncc(Cl)c(-c3ccc(Cl)s3)n2)cc1 | binding, competition with immobilised ligand | 1 µM | 6.5
N[C@@H]1CCN(c2nccc(-c3cnn4ncccc34)n2)C1 | binding | 1 µM | 100
O=C(Nc1cccnn1)N1CC(C/C=C/c2cncc(Oc3ccc(C(F)(F)F)cn3)n2)C1 | cell-free assay, competition with immobilised ligand | 1 µM | 82
CNC(=O)[C@@H]1CC[C@@H](n2c(-c3ccc4cnccc4c3)nc3ccc(C(=O)NCc4cccc(C(N)=O)c4)cc32)C1 | binding, competition with immobilised ligand | 1 µM | 88
CN(C)c1ncnc(-c2ccc3nc(Nc4cc(CN5CCN(C(=O)CC(F)(F)F)CC5)ccn4)[nH]c3c2)c1Cl | cell-free assay, competition with immobilised ligand | 1 µM | 61
C[C@@H]1CCN(c2nccc(-c3cnn4ncccc34)n2)C1 | binding | 1 µM | 80
O=C(Nc1ccc(Oc2ccc(F)cc2)cc1)N1CCc2ncccc2[C@H]1c1ccc(F)cc1 | cell-free assay, competition with immobilised ligand | 1 µM | 99
CCN1CCN(Cc2ccc(C(=O)Nc3ccc(C)c(Oc4ccc5c(c4)CC(=O)N5)c3)cc2C(F)(F)F)CC1 | binding, competition with immobilised ligand | 1 µM | 100
CN(C)c1nccc(-c2cnn3ncccc23)n1 | binding | 1 µM | 77
O=C(c1ccc(Nc2ncc(Cl)c(-c3ccc(Cl)s3)n2)cc1)N1CCC(N2CCCC2)CC1 | binding, competition with immobilised ligand | 1 µM | 0.1
